Results reported in ChEMBL document CHEMBL1135838, “alpha(1)-Adrenoceptor agonists: the identification of novel alpha(1A )subtype selective 2'-heteroaryl-2-(phenoxymethyl)imidazolines” (Bioorg Med Chem Lett, 2002).

Legend:
[1] = target: T1, Alpha-1B adrenergic receptor (Homo sapiens, UniProt P35368); assay: Activation of recombinant human adrenergic, alpha-1B receptor expressed in rat-1 fibroblasts determined via calcium mobilization through Gq coupled PLC pathway; type: functional
T1 sequence (P35368 whole entry): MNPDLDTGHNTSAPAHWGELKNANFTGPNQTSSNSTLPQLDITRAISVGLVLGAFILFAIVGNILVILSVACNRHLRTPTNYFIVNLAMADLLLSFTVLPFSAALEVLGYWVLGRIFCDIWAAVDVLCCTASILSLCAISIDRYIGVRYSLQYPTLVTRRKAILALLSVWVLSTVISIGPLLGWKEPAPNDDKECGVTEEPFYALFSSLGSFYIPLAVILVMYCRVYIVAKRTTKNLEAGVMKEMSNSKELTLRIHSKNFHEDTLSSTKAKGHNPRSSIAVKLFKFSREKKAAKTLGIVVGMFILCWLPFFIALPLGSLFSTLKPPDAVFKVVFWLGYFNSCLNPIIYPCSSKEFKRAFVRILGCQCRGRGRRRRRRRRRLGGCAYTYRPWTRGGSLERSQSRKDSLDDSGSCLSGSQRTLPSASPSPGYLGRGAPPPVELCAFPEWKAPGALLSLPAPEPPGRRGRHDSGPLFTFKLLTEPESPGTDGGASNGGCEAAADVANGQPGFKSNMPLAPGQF
In short: (§1)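 Rat-1 fibroblasts stably expressing cloned human α1A (clone #137-12), α1B (clone #37-11) or α1D (clone #16-7) adrenoceptor were loaded with the Calcium Green calcium-sensitive dye. Gq/PLC-coupled calcium mobilization was read on a FLIPR. Eleven-point concentration–response curves, with a top concentration typically 5 μM, were normalized to the 40 μM phenylephrine response to give pEC50 and % efficacy. Values are the mean of ≥2 experiments.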

[2] = target: T2, Alpha-1D adrenergic receptor (Homo sapiens, UniProt P25100); assay: Binding affinity of compound towards human Alpha-1D adrenergic receptor expressed in rat-1 fibroblast membranes; type: cell membranes
T2 sequence (P25100 whole entry): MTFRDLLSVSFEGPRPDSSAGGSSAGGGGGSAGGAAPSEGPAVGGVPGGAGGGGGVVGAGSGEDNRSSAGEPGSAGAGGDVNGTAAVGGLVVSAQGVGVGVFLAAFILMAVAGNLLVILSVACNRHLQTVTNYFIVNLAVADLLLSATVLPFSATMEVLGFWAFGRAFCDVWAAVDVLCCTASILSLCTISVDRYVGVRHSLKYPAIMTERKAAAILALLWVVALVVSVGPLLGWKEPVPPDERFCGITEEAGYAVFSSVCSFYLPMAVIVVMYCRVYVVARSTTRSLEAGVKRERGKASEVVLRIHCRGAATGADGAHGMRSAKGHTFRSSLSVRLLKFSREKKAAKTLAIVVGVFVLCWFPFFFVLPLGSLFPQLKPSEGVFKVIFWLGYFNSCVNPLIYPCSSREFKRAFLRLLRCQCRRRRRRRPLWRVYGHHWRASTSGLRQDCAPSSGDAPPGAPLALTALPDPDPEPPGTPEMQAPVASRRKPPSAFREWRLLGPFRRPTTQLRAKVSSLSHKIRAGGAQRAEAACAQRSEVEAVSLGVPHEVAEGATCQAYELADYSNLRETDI
In short: (§2)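 Radioligand binding was run on membranes from Rat-1 fibroblasts expressing human α1A, α1B or α1D adrenoceptor. Affinity is reported as pIC50 (±SEM), the mean of at least two experiments.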

[3] = target: T3, Alpha-1A adrenergic receptor (Homo sapiens, UniProt P35348); assay: Binding affinity of compound towards Alpha-1A adrenergic receptor using membranes prepared from Rat-1 fibroblasts expressing human Alpha-1A adrenergic receptor; in short: as §2
T3 sequence (P35348 whole entry): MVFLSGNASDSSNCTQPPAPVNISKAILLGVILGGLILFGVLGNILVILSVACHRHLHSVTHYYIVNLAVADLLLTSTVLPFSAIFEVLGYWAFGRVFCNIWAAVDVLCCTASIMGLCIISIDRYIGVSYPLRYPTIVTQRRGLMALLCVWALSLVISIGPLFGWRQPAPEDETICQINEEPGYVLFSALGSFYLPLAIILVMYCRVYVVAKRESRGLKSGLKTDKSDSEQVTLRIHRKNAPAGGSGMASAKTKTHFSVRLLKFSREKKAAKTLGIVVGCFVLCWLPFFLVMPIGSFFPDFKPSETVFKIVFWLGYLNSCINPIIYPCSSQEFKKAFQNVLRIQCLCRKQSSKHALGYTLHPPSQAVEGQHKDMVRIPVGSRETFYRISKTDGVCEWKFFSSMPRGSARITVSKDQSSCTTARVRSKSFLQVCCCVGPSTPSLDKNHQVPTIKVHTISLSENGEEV

[4] = target: T3, Alpha-1A adrenergic receptor; assay: Activation of recombinant human adrenergic,alpha-1A receptor expressed in rat-1 fibroblasts determined via calcium mobilization through Gq coupled PLC pathway; type: functional; in short: as §1
[5] = target: T1, Alpha-1B adrenergic receptor; assay: Binding affinity of compound towards human Alpha-1B adrenergic receptor expressed in rat fibroblast membranes; type: cell membranes, Membrane; in short: as §2
[6] = target: T2, Alpha-1D adrenergic receptor; assay: Activation of recombinant human adrenergic, alpha-1D receptor expressed in rat-1 fibroblasts assayed via calcium mobilization through Gq coupled PLC pathway; type: functional; in short: as §1
[7] = target: T4, Alpha-1A adrenergic receptor (Homo sapiens) (UniProt P35348); assay: Ability to activate cloned human alpha-1A receptor expressed in rat-1 fibroblasts via calcium mobilization through Gq coupled PLC pathway expressed as percent of phenylephrine (40 uM) response; type: functional; in short: as §1
T4 sequence (whole entry): T3 sequence (P35348 whole entry)

[8] = target: T5, Alpha-1B adrenergic receptor (Homo sapiens) (UniProt P35368); assay: Activation of human alpha-1B receptor expressed in rat-1 fibroblasts by calcium mobilization of Gq coupled PLC as percent phenylephrine (40 uM) response; type: functional; in short: as §1
T5 sequence (whole entry): T1 sequence (P35368 whole entry)

[9] = target: T6, Alpha-1D adrenergic receptor (Homo sapiens) (UniProt P25100); assay: Ability to activate human alpha-1D receptor expressed in rat-1 fibroblasts as calcium mobilization through Gq coupled PLC pathway relative to phenylephrine response; type: functional; in short: as §1
T6 sequence (whole entry): T2 sequence (P25100 whole entry)

EC50 [1] | IC50 [2] | IC50 [3] | EC50 [4] | IC50 [5] | EC50 [6] | Max [7] | Max [8] | Max [9] | Structure (SMILES)
> 100000 nM | 1120 nM | 115 nM | 12.6 nM | 2040 nM | > 100000 nM | – | – | – | c1ccc(-c2ccccc2OCC2=NCCN2)nc1
631 nM | – | – | 2.51 nM | – | > 100000 nM | 97% | 46% | – | c1ccc(-c2cnccn2)c(OCC2=NCCN2)c1
3.98 nM | – | – | 1 nM | – | 15.8 nM | 101% | 112% | 93% | c1csc(-c2ccccc2OCC2=NCCN2)c1
1 nM | 53.7 nM | 32.4 nM | 1.26 nM | 269 nM | 6.31 nM | 99% | 104% | 111% | c1c[nH]c(-c2ccccc2OCC2=NCCN2)c1
15.8 nM | – | – | 0.251 nM | – | 12.6 nM | 98% | 103% | 120% | c1ccc(-c2ccsc2)c(OCC2=NCCN2)c1
> 100000 nM | – | – | 12.6 nM | – | > 100000 nM | 104% | – | – | Cc1cnsc1-c1ccccc1OCC1=NCCN1
10 nM | – | – | 1.26 nM | – | > 100000 nM | 106% | 110% | – | c1coc(-c2ccccc2OCC2=NCCN2)c1
> 100000 nM | – | – | 39.8 nM | – | > 100000 nM | 107% | – | – | Cn1nccc1-c1ccccc1OCC1=NCCN1
5.01 nM | – | – | 0.501 nM | – | 5.01 nM | 104% | 111% | 126% | c1ccc(-c2ccoc2)c(OCC2=NCCN2)c1
> 100000 nM | – | – | > 100000 nM | – | > 100000 nM | – | – | – | c1ccc(-c2ccncc2)c(OCC2=NCCN2)c1
> 5010 nM | – | – | > 5010 nM | – | > 5010 nM | – | – | – | CCN(CC)C(=O)c1ccccc1OCC1=NCCN1
79.4 nM | – | – | 5.01 nM | – | > 100000 nM | 119% | 39% | – | c1ccc(-c2cc[nH]n2)c(OCC2=NCCN2)c1
> 100000 nM | – | – | > 100000 nM | – | > 100000 nM | – | – | – | c1ccc(-c2ccncn2)c(OCC2=NCCN2)c1
> 100000 nM | – | – | 100 nM | – | > 100000 nM | 122% | – | – | c1ccc(-c2ncc[nH]2)c(OCC2=NCCN2)c1
> 100000 nM | 324 nM | 27.5 nM | 3.16 nM | 741 nM | > 100000 nM | – | – | – | c1ccc(-c2ccccc2OCC2=NCCN2)cc1
> 100000 nM | – | – | 25.1 nM | – | > 100000 nM | 97% | – | – | Cc1ccc(-c2ccccc2OCC2=NCCN2)s1
20 nM | – | – | 2.51 nM | – | 31.6 nM | 102% | 100% | 113% | c1ccc(-c2nccs2)c(OCC2=NCCN2)c1
79.4 nM | 257 nM | 50.1 nM | 2 nM | 1290 nM | 158 nM | 109% | 111% | 38% | c1cncc(-c2ccccc2OCC2=NCCN2)c1
> 100000 nM | – | – | 316 nM | – | > 100000 nM | 86% | – | – | CS(=O)(=O)Nc1ccc(F)c([C@@H](O)CN)c1 [NS-49]
> 100000 nM | – | – | 1260 nM | – | > 100000 nM | 90% | – | – | c1cnc(-c2ccccc2OCC2=NCCN2)nc1
> 100000 nM | – | – | 25.1 nM | – | > 100000 nM | 104% | – | – | Cc1csc(-c2ccccc2OCC2=NCCN2)n1
12.6 nM | – | – | 5.01 nM | – | 25.1 nM | 99% | 56% | 82% | c1ccc(-c2ccns2)c(OCC2=NCCN2)c1
> 100000 nM | 417 nM | 34.7 nM | 3.16 nM | 776 nM | > 100000 nM | 99% | – | – | Cc1ccoc1-c1ccccc1OCC1=NCCN1
> 100000 nM | 1410 nM | 1290 nM | > 100000 nM | 2450 nM | > 100000 nM | – | – | – | Cc1ccnc(-c2ccccc2OCC2=NCCN2)c1
> 100000 nM | – | – | 126 nM | – | > 100000 nM | 80% | – | – | Cc1cccc(-c2ccccc2OCC2=NCCN2)n1
> 100000 nM | – | – | 158 nM | – | > 100000 nM | 75% | – | – | Cc1cc(-c2ccccc2OCC2=NCCN2)sn1
> 100000 nM | – | – | 7.94 nM | – | 794 nM | 101% | – | 20% | c1ccc(-c2ccccc2NCC2=NCCN2)cc1
